Experimental data as given in the RNAGym collection of RNA variant scans (doi:10.1126/science.aae0568).
Variants at the floor of the assay were thinned out.

B1: tRNA (parent)
chain: GUUCCGUUGGCGUAAUGGUAACGCGUCUCCCUCCUAAGGAGAAGACUGCGGGUUCGAGUCCCGUACGGAACG

Variants of: B1
Test: yeast fitness relative to wild type (ratio to wild type); higher = fitter; tRNA-Arg(CCU), competitive growth, 37 C, YPD
Outline: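 Variants of the tRNA-Arg(CCU) gene were chemically synthesised with a 3% per-site mutation rate across 69 sites and placed at the native genomic locus in Saccharomyces cerevisiae. Six parallel replicates of the pooled strains were competed in YPD at 37°C for 24 hours, and gene amplicons from the start and end populations were read by 100-nucleotide paired-end sequencing. Darwinian fitness relative to wild type was derived from changes in genotype frequencies. Genotypes required ≥ 100 starting reads, and estimates < 0.5 were set to 0.5.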

Compared with C5U U19C A37G G63C, C5U C27U is higher in yeast fitness: at most 0.5 for the first, 1.09 for the second.

Going from C5U U13A G38C U47G C62U to C5U C33U, the yeast fitness rises from at most 0.5 to 0.71.

Compared with C5U U8A G18C G23A, C5U G44C A45U is higher in yeast fitness: at most 0.5 for the first, 0.657 for the second.

C5U U16G A40G A42U G52A and C5U C11U A65U C66G cannot be ordered by yeast fitness: at most 0.5 for the first, at most 0.5 for the second.

C5U C30A C33G A42C C62A and C5U U13A C29A C31G cannot be ordered by yeast fitness: at most 0.5 for the first, at most 0.5 for the second.

C5U G50C G51C G56C G67A and C5U C27G C60A cannot be ordered by yeast fitness: at most 0.5 for the first, at most 0.5 for the second.

Compared with C5U U26A C46G, C5U C22G U47C is lower in yeast fitness: 0.717 for the first, 0.687 for the second.

First: C5U C34A G67A
Second: C5U G18A U28A G56A C61G
The yeast fitness of the first is lower: at most 0.5 for the first, 0.626 for the second.

C5U C11U C62U G68A and C5U G10A C27G G48C C61G cannot be ordered by yeast fitness: at most 0.5 for the first, at most 0.5 for the second.

First: C5U G10A A21G G39A G48C
Second: C5U G6C
The yeast fitness of the first is lower: 0.598 for the first, 0.818 for the second.

Compared with C5U C29A U32C C60A, C5U U8A G38C A42C G63A is lower in yeast fitness: 0.596 for the first, 0.534 for the second.

C5U U19C G67C A70U and C5U G10C C30G C34U A42C G52A cannot be ordered by yeast fitness: at most 0.5 for the first, at most 0.5 for the second.

First: C5U G52C C66U
Second: C5U U19C C55A G58C
The yeast fitness of the first is higher: 0.57 for the first, at most 0.5 for the second.

First: C5U G12A A45C
Second: C5U U7A A45G G67A
The yeast fitness of the first is higher: 0.782 for the first, at most 0.5 for the second.

C5U G38C A65U and C5U C22A G25A C66U cannot be ordered by yeast fitness: at most 0.5 for the first, at most 0.5 for the second.

Compared with C5U C11U A69U, C5U C11U C49U is lower in yeast fitness: 0.734 for the first, 0.721 for the second.

C5U C24U G38C G44C and C5U U26A G48C A57G cannot be ordered by yeast fitness: at most 0.5 for the first, at most 0.5 for the second.

Compared with C5U C55G A69U, C5U C22G C27U is higher in yeast fitness: at most 0.5 for the first, 0.612 for the second.

First: C5U C29U G44A
Second: C5U G10A G12A U53A
The yeast fitness of the first is higher: 0.868 for the first, at most 0.5 for the second.

C5U U8G A20G C34A and C5U G41A G52A cannot be ordered by yeast fitness: at most 0.5 for the first, at most 0.5 for the second.

C5U G41A G52C and C5U G51C C55A C62U A65U A69U cannot be ordered by yeast fitness: at most 0.5 for the first, at most 0.5 for the second.

First: C5U U19A G48A
Second: C5U C22U C30G A57U C66U A70U
The yeast fitness of the first is higher: 0.741 for the first, at most 0.5 for the second.

Going from C5U G50C to C5U G9A C49A, the yeast fitness falls from 0.699 to 0.513.

Going from C5U C11U C60U A69U to C5U C30A A42U A69C, the yeast fitness falls from 0.538 to at most 0.5.

C5U U8A A21G C49U G63C and C5U C29U A36G U59A cannot be ordered by yeast fitness: at most 0.5 for the first, at most 0.5 for the second.

Going from C5U C22U C34U G41A A45G to C5U C27G G68C, the yeast fitness rises from at most 0.5 to 0.577.

C5U C34U U35C A70C and C5U U7A G10A G48C cannot be ordered by yeast fitness: at most 0.5 for the first, at most 0.5 for the second.

Compared with C5U C22G C24A, C5U G17A C66A is higher in yeast fitness: at most 0.5 for the first, 0.522 for the second.

First: C5U C46G
Second: C5U C46U U59G
The yeast fitness of the first is higher: 0.93 for the first, 0.538 for the second.

First: C5U U16A G23A G25C
Second: C5U G10A C66U
The yeast fitness of the first is lower: at most 0.5 for the first, 0.574 for the second.

Going from C5U C31A G56A to C5U C31U A37C A43U G50C A57G, the yeast fitness falls from 0.562 to at most 0.5.

Going from C5U U16A G63A to C5U G44C G68C, the yeast fitness rises from at most 0.5 to 0.697.

Compared with C5U U19A G25C A43U, C5U C61U A70G is lower in yeast fitness: 0.758 for the first, 0.609 for the second.

Compared with C5U G44A C55U, C5U G48A C55U A65C is lower in yeast fitness: 0.629 for the first, 0.556 for the second.

Going from C5U C24U U32A C55G A69U to C5U G18A G44C, the yeast fitness rises from at most 0.5 to 0.638.

C5U U8A A65U and C5U G10C A15G G67U cannot be ordered by yeast fitness: at most 0.5 for the first, at most 0.5 for the second.

Compared with C5U C11U U32G C33A U47A C62U C66G, C5U U13G A69U is higher in yeast fitness: at most 0.5 for the first, 0.76 for the second.

Compared with C5U C24U C55U, C5U C30U A42C C60G is lower in yeast fitness: 0.711 for the first, at most 0.5 for the second.

C5U G17C U26G A69U and C5U C24U G41C cannot be ordered by yeast fitness: at most 0.5 for the first, at most 0.5 for the second.

Compared with C5U U19C A43U, C5U G25C C29A is lower in yeast fitness: 1.09 for the first, at most 0.5 for the second.

First: C5U C29G C30G
Second: C5U C22A A45C
The yeast fitness of the first is lower: at most 0.5 for the first, 0.564 for the second.

Going from C5U C22U A37C G48U C55A to C5U G25A A70U, the yeast fitness rises from at most 0.5 to 1.05.

Compared with C5U G52A C66U, C5U G10A is higher in yeast fitness: 0.584 for the first, 0.702 for the second.

First: C5U G10C
Second: C5U U16G A43U G58A
The yeast fitness of the first is higher: 0.629 for the first, at most 0.5 for the second.

C5U C34U A40C and C5U U7A C62A A69G A70G cannot be ordered by yeast fitness: at most 0.5 for the first, at most 0.5 for the second.

C5U G9C C11G C24A U26G C31G A45U C61U and C5U G52A G63C cannot be ordered by yeast fitness: at most 0.5 for the first, at most 0.5 for the second.

C5U G17C C29A C46G G56A and C5U C29U G38C cannot be ordered by yeast fitness: at most 0.5 for the first, at most 0.5 for the second.

C5U G50C G67A and C5U C33U A36C U54C cannot be ordered by yeast fitness: at most 0.5 for the first, at most 0.5 for the second.

Compared with C5U U8A G68A, C5U C34U C60U is lower in yeast fitness: 0.544 for the first, at most 0.5 for the second.

Compared with C5U C24U G56C, C5U U16G G41C G51A C60G A70U is lower in yeast fitness: 0.53 for the first, at most 0.5 for the second.

C5U C24G U53A G63A and C5U C31G A57U cannot be ordered by yeast fitness: at most 0.5 for the first, at most 0.5 for the second.

First: C5U C27A A42U
Second: C5U G48A G51C
The yeast fitness of the first is higher: 0.642 for the first, at most 0.5 for the second.

C5U C24A C55A A65G and C5U C22U C33U A70C cannot be ordered by yeast fitness: at most 0.5 for the first, at most 0.5 for the second.

C5U C24U A36G C46A U47C C55A and C5U G25C A42U A69U cannot be ordered by yeast fitness: at most 0.5 for the first, at most 0.5 for the second.

C5U G18C U26C C30U C31G A70C and C5U C29A A69C cannot be ordered by yeast fitness: at most 0.5 for the first, at most 0.5 for the second.

Going from C5U G39A to C5U G39U, the yeast fitness falls from 0.938 to 0.823.

First: C5U C27G G38A
Second: C5U C11U U35G A43U C46G U53C A69C
The yeast fitness of the first is lower: 0.515 for the first, 0.549 for the second.

C5U C27G A40C and C5U C31G U47C G48C cannot be ordered by yeast fitness: at most 0.5 for the first, at most 0.5 for the second.

First: C5U C22G U26G A42C
Second: C5U C27G C31G G50C G58C
The yeast fitness of the first is lower: at most 0.5 for the first, 0.743 for the second.

C5U C22U U26A C55G and C5U U13A C46A C62U C66U cannot be ordered by yeast fitness: at most 0.5 for the first, at most 0.5 for the second.

C5U C22G C24G C31U A70C and C5U C22U G41C C49G U59G G63A C66U cannot be ordered by yeast fitness: at most 0.5 for the first, at most 0.5 for the second.

First: C5U G48A
Second: C5U G9C G52C U54C A69C
The yeast fitness of the first is higher: 0.891 for the first, at most 0.5 for the second.

Going from C5U U7A A14G to C5U G6A A40C C46A, the yeast fitness rises from 0.538 to 0.578.

First: C5U U19C
Second: C5U G10A A70U
The yeast fitness of the first is higher: 0.963 for the first, 0.609 for the second.

C5U C29U G50C U59A and C5U C31A A40G C61U A65U cannot be ordered by yeast fitness: at most 0.5 for the first, at most 0.5 for the second.

Compared with C5U G25C A42U, C5U U16A C33U C61G A70U is lower in yeast fitness: 0.639 for the first, at most 0.5 for the second.

C5U G10A A14U C31A C46A A65U and C5U G12A A40U A45G C60A G63A cannot be ordered by yeast fitness: at most 0.5 for the first, at most 0.5 for the second.

C5U C30U A37C U54A and C5U G10C C30A A36U A42C cannot be ordered by yeast fitness: at most 0.5 for the first, at most 0.5 for the second.

Going from C5U U19C C66U to C5U U19C C66G, the yeast fitness falls from 0.82 to 0.606.

Going from C5U G12C U32A U35A U54C to C5U U13A C29G C31A G63C, the yeast fitness rises from at most 0.5 to 0.533.

Compared with C5U G25A U32G, C5U C22G A69C is higher in yeast fitness: at most 0.5 for the first, 0.691 for the second.

Going from C5U C30G to C5U C30U, the yeast fitness rises from 0.676 to 0.942.

C5U G6A C11A U19A A69U and C5U U16C G18A C30A G58A G68U cannot be ordered by yeast fitness: at most 0.5 for the first, at most 0.5 for the second.

First: C5U C22U C31U C49A U59C A69U
Second: C5U U8C U26A
The yeast fitness of the first is lower: at most 0.5 for the first, 0.727 for the second.

C5U U8C C29G U53G and C5U C61A G68A cannot be ordered by yeast fitness: at most 0.5 for the first, at most 0.5 for the second.

Compared with C5U C24A U47A, C5U C27G U35G G44A is lower in yeast fitness: 0.656 for the first, at most 0.5 for the second.

C5U G38C G48C G52A and C5U C31U G41C A43C C60G cannot be ordered by yeast fitness: at most 0.5 for the first, at most 0.5 for the second.

C5U U16G U35A and C5U G18A G25C A69C cannot be ordered by yeast fitness: at most 0.5 for the first, at most 0.5 for the second.

C5U G6A A15U A21G U54G and C5U U16A G38A A42G U64G cannot be ordered by yeast fitness: at most 0.5 for the first, at most 0.5 for the second.

C5U C27G G38A A69C and C5U G17C C27U A65G cannot be ordered by yeast fitness: at most 0.5 for the first, at most 0.5 for the second.

Compared with C5U C49U C66A G67A, C5U C33U C62A is higher in yeast fitness: at most 0.5 for the first, 0.579 for the second.

Going from C5U G12C A69U to C5U G39A A45C, the yeast fitness rises from 0.62 to 0.76.

Compared with C5U U19A G38C C62G G68C, C5U U16C C55A is higher in yeast fitness: 0.62 for the first, 0.627 for the second.

Work on C5U C27U U35G A36G G58C C66U yielded a yeast fitness of at most 0.5.
